Data on one molecule can be found in publication PMC8177775 (Cancer Science, 2021).

“And” between values parts separate entries of the source, which are not always exact repeats. Equal entries are not always repeated.

The subject of experiment [1] is solid tumors. The experiment can be described thus: Efficacy assessment by RECIST version 1.1. It counts as in vivo, human. An outline of the steps: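 Adults with relapsed or refractory solid tumors took oral test compound (tosylate salt) QD on days 1–21 of 28-day cycles at 60, 90 or 120 mg. Response was assessed by RECIST 1.1 using CT and MRI every 8 weeks through cycle 8, then every 12 weeks. Minimum SD duration was 8 weeks after first dose. Summaries were descriptive over patients with efficacy data.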

The test system of experiment [2] is six human cancer cell lines. The note with it: cited from earlier work.

For `CC1(C)CCC2(CC1)N[C@@H](C(=O)N[C@@H]1CC[C@@H](C(N)=O)OC1)[C@H](c1ccnc(Cl)c1F)[C@]21C(=O)Nc2cc(Cl)ccc21` [milademetan, Milademetan], the “Complete or partial response” value in experiment [1] (16 patients) was “No patients achieved complete or partial response”. Besides, the Antitumor activity entry in experiment [1] (Japanese patients with solid tumors) is “modest antitumor activity”. In experiment [1] (Total (n = 16)), the “Disease control rate, percentage of patients (95% CI)” value was 43.8%; the “Progressive disease, percentage of patients (95% CI)” value is listed as 31.3%; the “Stable disease, percentage of patients (95% CI)” value turned out to be 43.8%. The “PFS rate (95% CI)” value in experiment [1] (at 3 months) is 56.8%. For the same molecule, the “PFS rate (95% CI)” value in experiment [1] (at 6, 9, and 12 months) is 35.5%. Further, the “Patients with a PFS event” value in experiment [1] (efficacy analysis set, 17 patients) is on record as “Eight of the 17 patients”. Further, in experiment [1] (including censored patients), the “Median (minimum, maximum) PFS” value is 15.29 (0.1, 202.1) weeks and 15.3 (0.1+, 202.1+) weeks; the “Median (range) duration of stable disease” value is 55.4 (7.3‐202.1) weeks and 55.4 (7.3+, 202.1+) weeks. Moreover, the “PFS of one patient” value in experiment [1] (one patient in the 60-mg cohort with SD as best response) was determined as 202.1 weeks. In experiment [2], the “Growth of cancer cells harboring wild-type p53” value is “inhibits the growth”.
